# ChEMBL document CHEMBL1157078, “Cytotoxic activities of several geranyl-substituted flavanones” (J Nat Prod, 2010)
# How the values were obtained:
# MCF7 = assay: Cytotoxicity against human MCF7 cells assessed as viable cells after 72 hrs by calcein AM assay; type: functional, cell-based; conditions: MCF7, 72 h
# Method in brief: (§1)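 Cells kept in DMEM with 10% FBS, L-glutamine and antibiotics at 37 °C, 5% CO2, and seeded at about 1.25×10^5 cells/mL, then left 3 h to stabilize. Six 3-fold dilutions were added in triplicate (final 100 to 0.4 μM, DMSO ≤0.6%) for 72 h. Viable cells were stained with 2 μM calcein AM for 1 h and fluorescence read at 485/538 nm. EC50 came from dose-response curves of three independent measurements, ±SD.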
# CCRF-CEM = assay: Cytotoxicity against human CEM cells assessed as viable cells after 72 hrs by calcein AM assay; type: functional, cell-based; method in brief: as §1
# RPMI-8226 = assay: Cytotoxicity against human RPMI8226 cells assessed as viable cells after 72 hrs by calcein AM assay; type: functional, cell-based; conditions: RPMI-8226, 72 h; method in brief: as §1
# U-266 = assay: Cytotoxicity against human U266 cells assessed as viable cells after 72 hrs by calcein AM assay; type: functional, cell-based; conditions: U-266, 72 h; method in brief: as §1
# HeLa = assay: Cytotoxicity against human HeLa cells assessed as viable cells after 72 hrs by calcein AM assay; type: functional, cell-based; method in brief: as §1
# BJ = assay: Cytotoxicity against human BJ cells assessed as viable cells after 72 hrs by calcein AM assay; type: cell-based; method in brief: as §1
# THP-1 = assay: Cytotoxicity against human THP1 cells after 72 hrs by erythosin B staining method; type: functional, cell-based; conditions: THP-1, 72 h
# Method in brief: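 THP-1 cells from ECACC, kept in RPMI with 10% FBS, 2% L-glutamine and 1% penicillin/streptomycin at 37 °C, 5% CO2. Compounds in DMSO were added at five increasing concentrations and cells incubated 72 h. Cells were mixed 1:1 with 0.1% erythrosin B in PBS (pH 7.2-7.4), and unstained (viable) and red (nonviable) cells counted by hemocytometer. EC50 came from dose-response curves of three independent measurements, ±SD.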
SMILES,EC50 (MCF7) [µM],EC50 (CCRF-CEM) [µM],EC50 (RPMI-8226) [µM],EC50 (U-266) [µM],EC50 (HeLa) [µM],EC50 (BJ) [µM],EC50 (THP-1) [µM]
COc1cc([C@@H]2CC(=O)c3c(cc(O)c(C/C=C(\C)CCC=C(C)C)c3O)O2)cc(O)c1O,< 10,< 10,7.3,5.5,7.4,4.7,< 10
CC[C@@]1(O)C(=O)OCc2c1cc1n(c2=O)Cc2cc3ccccc3nc2-1 [CAMPTOTHECIN],,,,,,,0.16
CC(C)=CCC/C(C)=C/Cc1c(O)cc2c(c1O)C(=O)C[C@@H](c1ccc(O)c(O)c1)O2 [NYMPHAEOL A],< 10,3.2,< 10,2.4,< 10,5.9,< 10
COc1cc([C@@H]2CC(=O)c3c(cc(O)c(C/C=C(\C)CCC=C(C)C)c3O)O2)cc(OC)c1O,> 10,> 10,> 10,> 10,> 10,> 10,> 10
COc1cc([C@@H]2CC(=O)c3c(cc(O)c(C/C=C(\C)CCC=C(C)C)c3O)O2)ccc1O,< 10,< 10,< 10,< 10,9.2,< 10,< 10
C=C(C)C(O)CC/C(C)=C/Cc1c(O)cc2c(c1O)C(=O)C[C@@H](c1ccc(O)c(OC)c1)O2 (stereo partly specified) [TOMENTODIPLACONE],> 10,> 10,> 10,> 10,> 10,> 10,> 10
O=C1C[C@@H](c2ccc(O)cc2)Oc2cc(O)cc(O)c21 [NARINGENIN],> 10,> 10,> 10,> 10,> 10,> 10,> 10
CC[C@H](CO)Nc1nc(NCc2ccccc2O)c2ncn(C(C)C)c2n1 [OLOMOUCINE II],4.6,8.1,6,7.2,9.9,5.4,
COc1ccc([C@@H]2CC(=O)c3c(O)cc(O)cc3O2)cc1O [HESPERETIN],> 10,> 10,> 10,> 10,> 10,> 10,> 10
COc1cc([C@@H]2CC(=O)c3c(cc(O)c(C/C=C(\C)C/C=C/C(C)(C)O)c3O)O2)ccc1O [TOMENTODIPLACONE B],> 10,> 10,> 10,> 10,> 10,> 10,> 10
COc1cc(O)c([C@@H]2CC(=O)c3c(O)cc(O)cc3O2)cc1C/C=C(\C)CCC=C(C)C,> 10,> 10,> 10,> 10,> 10,> 10,> 10
O=C1c2c(O)cc(O)cc2O[C@H](c2ccc(O)c(O)c2)[C@H]1O [(+)-TAXIFOLIN],> 10,> 10,> 10,> 10,> 10,> 10,> 10
CC(C)=CCC/C(C)=C/Cc1c(O)cc2c(c1O)C(=O)C[C@@H](c1ccc(O)cc1)O2 [BONANNIONE A],> 10,11.6,> 10,> 10,> 10,> 10,> 10
CC(C)=CCC/C(C)=C/Cc1c(O)cc2c(c1O)C(=O)C[C@@H](c1cc(O)cc(O)c1)O2,< 10,12.3,7.1,1.9,6.3,7.5,8.5
CC(C)=CCC/C(C)=C/Cc1cc(C2CC(=O)c3c(O)cc(O)cc3O2)c(O)cc1O (racemic) [KUWANON E],> 10,> 10,> 10,> 10,> 10,> 10,> 10
CCOC(=O)NC1=C(N2CC2)C(=O)C(NC(=O)OCC)=C(N2CC2)C1=O [DIAZIQUONE],4,0.86,3.4,2.8,6.4,< 10,
COc1cc([C@H]2Oc3cc(O)c(C/C=C(\C)CCC=C(C)C)c(O)c3C(=O)[C@@H]2O)ccc1O,> 10,> 10,> 10,> 10,> 10,> 10,> 10
